Tests used:
[1] = biological target: T1, NAT1 (arylamine N-acetyltransferase 1) (Homo sapiens, UniProt P18440); experiment: Increase in NAT1 enzyme activity in human HeLa cells at 0.5 uM using p-aminobenzoic acid substrate after 24 hrs by HPLC method relative to untreated control; type: ADME, cell-based; conditions: probe p-aminobenzoic acid, read-out: FC
T1 sequence (P18440 whole entry): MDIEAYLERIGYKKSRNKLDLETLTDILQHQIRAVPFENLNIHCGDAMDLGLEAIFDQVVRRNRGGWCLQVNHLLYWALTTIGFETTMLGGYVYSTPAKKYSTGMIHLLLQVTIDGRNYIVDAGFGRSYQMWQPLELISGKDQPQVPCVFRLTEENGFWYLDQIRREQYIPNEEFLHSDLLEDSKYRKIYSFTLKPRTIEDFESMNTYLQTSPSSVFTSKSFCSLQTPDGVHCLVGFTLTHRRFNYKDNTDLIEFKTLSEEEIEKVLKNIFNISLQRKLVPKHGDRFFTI
Method in brief: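 HeLa cultured in RPMI 1640 with 5% FBS and treated with 0.5 μM TSA or DMSO vehicle for 24 hr at 37°C. Cells washed with PBS and sonicated in 20 mM Tris pH 7.4, 1 mM EDTA, 1 mM DTT. Lysates assayed at once for NAT1 activity by HPLC with p-aminobenzoic acid substrate. Mean ± SEM, n = 3.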

[2] = biological target: T1, NAT1 (arylamine N-acetyltransferase 1); experiment: Increase in NAT1 enzyme activity in 40% confluent human HeLa cells at 0.5 uM using p-aminobenzoic acid substrate after 24 hrs by HPLC method relative to untreated control; type: ADME, cell-based; conditions: probe p-aminobenzoic acid, read-out: FC
Method in brief: (§1)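 HeLa seeded at 2 × 10⁵, 4 × 10⁵ or 6 × 10⁵ cells/well in 6-well plates (40, 80, 100% confluence at treatment). Treated with 0.5 μM TSA or vehicle for 24 hr. Sonicated lysates in 20 mM Tris pH 7.4, 1 mM EDTA, 1 mM DTT. NAT1 activity measured by HPLC with p-aminobenzoic acid substrate. Mean ± SEM, n = 3; Student's t-test versus vehicle.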

[3] = biological target: T1, NAT1 (arylamine N-acetyltransferase 1); experiment: Increase in NAT1 enzyme activity in 100% confluent human HeLa cells at 0.5 uM using p-aminobenzoic acid substrate after 24 hrs by HPLC method relative to untreated control; type: ADME, cell-based; conditions: probe p-aminobenzoic acid, read-out: FC; method in brief: as §1
HeLa [4] = experiment: Increase in NATb promoter activity in human HeLa cells at 0.5 uM after 24 hrs by qPCR method; type: ADME, cell-based
Method in brief: (§2)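 After 24 hr with 0.5 μM TSA or vehicle, HeLa NATb-derived NAT1 transcript quantified by qPCR. Cycling: 95°C 10 min, then 40 cycles (NATb) or 30 (β-actin) of 95°C 15 s, 50°C 20 s, 72°C. Single product checked by melt curve and gel. Normalised to β-actin; fold change by ΔΔCT. Mean ± SEM, n = 6; t-test.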

HeLa [5] = experiment: Increase in NATa promoter activity in human HeLa cells at 0.5 uM after 24 hrs by qPCR method; type: ADME, cell-based
NAT1 mRNA = experiment: Increase in NAT1 mRNA expression in human HeLa cells at 0.5 uM after 24 hrs by qPCR method; type: ADME, cell-based; conditions: read-out: FC; method in brief: as §2
NATb promoter of NAT1 [6] = experiment: Induction of NATb 3657 bp fragment upstream of exon 4 in human HeLa cells at 0.5 uM after 24 hrs by luciferase reporter gene assay; type: cell-based; conditions: read-out: FC
Method in brief: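 HeLa seeded at 1.5 × 10⁵ cells/well and left overnight, then transfected (Lipofectamine 2000) with 1 µg of a deletion series of NATb promoter–firefly luciferase constructs (length = bp upstream of exon 4). After 4 hr, 0.5 µM TSA or DMSO for 24 hr; passive lysis buffer; luciferase read-out. Mean ± SEM, n = 3; t-test.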

HeLa [7] = experiment: Induction of NATb Sp1 site in human HeLa cells at 0.5 uM after 24 hrs by luciferase reporter gene assay; type: cell-based
NATb promoter of NAT1 [8] = experiment: Induction of Sp1 recruitment to NATb promoter in human HeLa cells at 0.5 uM after 24 hrs by luciferase reporter gene assay; type: cell-based; conditions: read-out: FC
NATb promoter of NAT1 [9] = experiment: Induction of Sp1 (GC>TA) mutant recruitment to NATb promoter in human HeLa cells at 0.5 uM after 24 hrs by luciferase reporter gene assay; type: cell-based; conditions: read-out: FC
HeLa [10] = experiment: Induction of Sp1 recruitment to NATb promoter in human HeLa cells nuclear extracts at 0.5 uM after 24 hrs by EMSA method; type: cell-based
Method in brief: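 Nuclear extracts from HeLa treated with 0.5 µM TSA or vehicle. 2 µg extract incubated with 1 × 10⁵ d.p.m. ³²P probe spanning the NATb Sp1 site, 30 min at room temperature, in binding buffer pH 7.9 with poly[d(I-C)]. Competition used 100-fold excess unlabelled wild-type or mutant probe; supershift used 2 µg Sp1 antibody. Run on 5% native PAGE at 4°C; phosphorimaging.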

HeLa [11] = experiment: Induction of Sp1 recruitment to NATb promoter in human HeLa cells at 0.5 uM after 6 hrs by ChIP assay
HeLa [12] = experiment: Induction of acetylated histone H4 recruitment to NATb promoter in human HeLa cells at 0.5 uM after 6 hrs by ChIP assay
HeLa [13] = experiment: Effect on NAT1 mRNA stability in human HeLa cells assessed as slope of mRNA decay curve at 0.5 uM after 24 hrs in presence of transcription inhibitor actinomycin D by qPCR method (reference value: -0.78 +/- 0.09/hr)

SMILES: CC(/C=C/C(=O)NO)=C\[C@@H](C)C(=O)c1ccc(N(C)C)cc1 [TRICHOSTATIN]
- fold induction at 24 h, 0.5 µM [1]: 3.2
- fold induction at 24 h, 0.5 µM [2]: 4.1
- fold induction at 24 h, 0.5 µM [3]: < 1.5
- Activity (HeLa [4]): Toxic
- Activity (HeLa [5]): Non-toxic
- fold induction at 24 h, 0.5 µM (NAT1 mRNA): 25
- fold induction at 24 h, 0.5 µM (NATb promoter of NAT1 [6]): 18
- Activity (HeLa [7]): Toxic
- fold induction at 24 h, 0.5 µM (NATb promoter of NAT1 [8]): 45
- fold induction at 24 h, 0.5 µM (NATb promoter of NAT1 [9]): < 5
- Activity (HeLa [10]): Toxic
- Activity (HeLa [11]): Toxic
- Activity (HeLa [12]): Toxic
- Activity (HeLa [13]): -0.46 h⁻¹

Reference: ChEMBL document CHEMBL3526114, “Histone deacetylase inhibitors increase human arylamine N-acetyltransferase-1 expression in human tumor cells” (Drug Metab Dispos, 2011)
